Measurements taken from ChEMBL document CHEMBL1955811, “Inhibition of colony-stimulating-factor-1 signaling in vivo with the orally bioavailable cFMS kinase inhibitor GW2580” (Proc Natl Acad Sci U S A, 2005).
Calls of active or inactive are those of the source. The calls are words filed in the database; no cut-off is given here.

Key:
[1] = system: Osteoclast; assay: Inhibition of human osteoclast degradation of bone assessed as bone slice resorbed at 10 uM after 3 days by immunocytochemistry (reference value: 26.6 +/- 4.7 %); assay type: functional; settings: 72 h
[2] = system: Osteoclast; assay: Inhibition of human osteoclast degradation of bone assessed as reduction in actin ring formation per cm2 of bone at 10 uM […] by immunocytochemistry (reference value: 1546 +/- 232 /cm2 of bone)
[3] = Protein binding in cell-culture media with mouse plasma at 3 uM; assay type: ADME, cell-free; settings: read-out: PB (converted)
How it was run: (§1)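 Compound at 3 μM was added to triplicate samples and incubated 1 h at 37°C. Samples were centrifuged through a 30,000-MW filter (1,500 × g, 15 min, 4°C). Percent bound was calculated from compound concentrations in the filtrate and retentate.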

[4] = system: Monocyte; assay: Effect on LPS-induced TNF production in human monocytes at 0.03906 to 20 uM preincubated for 30 mins before LPS stimulation measured after 20 hrs by ELISA; assay type: functional, cell-based
[5] = system: Mus musculus; assay: Inhibition of LPS-stimulated TNF production in mouse at 40 mg/kg, po administered 4.5 hr before LPS challenge measured […] after LPS challenge; assay type: functional
[6] = system: Osteoclast; assay: Inhibition of human osteoclast attachment to plastic surface assessed cells per cm2 of plastic at 1 uM after 3 days by immunocytochemistry (reference value: 9723 +/- 1380 cells/cm2 of plastic); assay type: functional
How it was run: (§2)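 Human PBMCs from a healthy volunteer (5 × 10^5 cells in MEM/10% FCS) were seeded on plastic coverslips with RANKL and CSF-1 (30 ng/ml each) for 10 days, with medium changed every 3 days. Compound was added on day 10 (0.1% DMSO final). On day 13, total cells on the coverslips were counted by immunocytochemistry. Data are mean ± SEM.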

[7] = Cmax in mouse at 80 mg/kg, po; assay type: ADME, organism-based; parameters: dose 80 mg/kg, route oral; settings: in vivo
How it was run: (§3)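 Female mice given single oral doses (20 or 80 mg/kg) in 0.5% HPMC/0.1% Tween 80. Three mice killed with CO2 per time point; plasma extracted with isopropyl alcohol/acetonitrile, then vortexed, sonicated and centrifuged. Quantified by LC/MS (APCI positive mode, multiple-reaction monitoring) against a standard curve prepared in plasma.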

[8] = system: Osteoclast; assay: Inhibition of human osteoclast attachment to plastic surface assessed cells per cm2 of plastic at 3 uM after 3 days by immunocytochemistry (reference value: 9723 +/- 1380 cells/cm2 of plastic); assay type: functional; how it was run: as §2
[9] = system: Mus musculus; assay: Inhibition of LPS-stimulated TNF production in CSF-1 primed mouse at 40 mg/kg, po administered 4.5 hr before LPS challenge and CSF-1 priming measured […] after LPS challenge; assay type: functional
[10] = (§4) Cmax in mouse at 20 mg/kg, po; assay type: ADME, organism-based; parameters: dose 20 mg/kg, route oral; settings: in vivo; how it was run: as §3
[11] = Protein binding in cell-culture media with human plasma at 3 uM; assay type: ADME, cell-free; settings: read-out: PB (converted); how it was run: as §1
[12] = system: Mus musculus; assay: Inhibition of thioglycolate-induced macrophage influx into peritoneal cavity in mouse at 80 mg/kg, po BID administered 7 days before and 4 days after thioglycolate challenge; assay type: functional
How it was run: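 Female C3H/HEN mice (22-26 g) were dosed orally with compound suspended in 0.5% hydroxypropylmethylcellulose/0.1% Tween 80 (0.2 ml per mouse). Thioglycolate (1.5 ml) was injected i.p. on day 0. On day 4, the peritoneum was lavaged with 5 ml cold PBS containing 40 units/ml heparin, and cells were counted by hemocytometer in 0.1% crystal violet. Data are mean ± SEM; Dunnett's test.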

[13] = as §4; assay type: ADME, organism-based; parameters: dose 20 mg/kg, route oral; settings: in vivo; how it was run: as §3; remark: listed apart in the source
[14] = system: NFS-60; assay: Antitumor activity in mouse M-NFS-60 cells allografted in CD-1 nude mouse assessed as inhibition of tumor cell growth in peritoneal cavity at 80 mg/kg, po BID starting 1 hr before challenge for 4 days measured after 4 days; assay type: functional, organism-based; parameters: dose 80 mg/kg
How it was run: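 CD-1 nude female mice (22-26 g); 1 × 10^7 M-NFS-60 cells in PBS injected i.p. Oral dosing b.i.d. at 20 and 80 mg/kg as a suspension in 0.5% hydroxypropylmethylcellulose/0.1% Tween 80 (0.2 ml per mouse), starting 1 h before cell injection. Peritoneal cells recovered by cold PBS-heparin lavage on day 4 and counted by hemocytometer after crystal violet dilution. Mean ± SEM; Dunnett's test.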

[15] = Growth inhibition of serum-stimulated human MDA231 cells after 3 days by spectrophotometry; assay type: functional, cell-based; settings: MDA-MB-231, 72 h
How it was run: (§5)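 Cells cultured so that added serum or growth factor gave linear growth. Compound tested as a 10- to 12-point dose-response with a top concentration of 20 μM.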

[16] = system: PBMC; assay: Effect on LPS-induced TNF production in human PBMC at 0.03906 to 20 uM preincubated for 30 mins before LPS stimulation measured after 20 hrs by ELISA; assay type: functional, cell-based
[17] = system: HFF; assay: Growth inhibition of serum-stimulated HFF after 3 days by spectrophotometry; assay type: cell-based; settings: Homo sapiens, 72 h; how it was run: as §5
[18] = system: Mus musculus; assay: Inhibition of LPS-stimulated TNF production in mouse at 20 to 80 mg/kg, po administered 4.5 hr before LPS challenge and measured […] after LPS challenge; assay type: functional, organism-based
[19] = molecular target: Protein kinase C alpha type (Homo sapiens, UniProt P17252); assay: Inhibition of human PKCa catalytic domain after by scintillation counting
How it was run: (§6)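 Catalytic domains of the human kinases were expressed, isolated and assayed with ATP and the appropriate substrate. Compound was tested as a 10- to 12-point dose-response up to a maximal 20 μM.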

[20] = molecular target: [Pyruvate dehydrogenase (acetyl-transferring)] kinase isozyme 4, mitochondrial (Homo sapiens, UniProt Q16654); assay: Inhibition of human His-tagged PDHK4 using biotin-YHGHSMSDPGVSYRRR-amide as substrate after 20 mins by scintillation proximity assay; how it was run: as §6
[21] = molecular target: Proto-oncogene tyrosine-protein kinase LCK (Mus musculus, UniProt P06240); assay: Inhibition of mouse LCK
[22] = system: Osteoclast; assay: Inhibition of human osteoclast degradation of bone assessed as bone slice resorbed at 3 uM after 3 days by immunocytochemistry (reference value: 26.6 +/- 4.7 %); assay type: functional; settings: 72 h
[23] = system: Mus musculus; assay: Inhibition of LPS-stimulated TNF production in CSF-1 primed mouse at 40 mg/kg, po administered 0.5 hr before LPS challenge post CSF-1 priming measured […] after LPS challenge; assay type: functional
[24] = system: A549; assay: Growth inhibition of serum-stimulated human A549 cells after 3 days by spectrophotometry; assay type: functional, cell-based; settings: A549, 72 h; how it was run: as §5
[25] = Inhibition of PTH-induced Wistar rat fetal long bone degradation assessed as labeled 45Ca release in to media at 0.1 to 0.3 uM after 48 hrs by liquid scintillation spectrometry; assay type: functional
How it was run: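 Fetal rat long bones preloaded with 45CaCl2 and incubated for 24 h. PTH and compound then added; release of labelled calcium into the medium measured 48 h later.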

[26] = molecular target: Protein kinase C beta type (Homo sapiens, UniProt P05771); assay: Inhibition of human PKCb1 catalytic domain after by scintillation counting; how it was run: as §6
[27] = system: Macrophage; assay: Effect on LPS-induced PGE2 production in CSF-1-stimulated human macrophages at 0.03906 to 20 uM preincubated for 30 mins before LPS stimulation measured after 20 hrs by ELISA; assay type: functional, cell-based
[28] = system: Osteoclast; assay: Inhibition of human osteoclast degradation of bone assessed as reduction in actin ring formation per cm2 of bone at 1 uM after 3 days by immunocytochemistry (reference value: 1546 +/- 232 /cm2 of bone); assay type: functional

Sequence of Proto-oncogene tyrosine-protein kinase LCK (P06240 whole entry): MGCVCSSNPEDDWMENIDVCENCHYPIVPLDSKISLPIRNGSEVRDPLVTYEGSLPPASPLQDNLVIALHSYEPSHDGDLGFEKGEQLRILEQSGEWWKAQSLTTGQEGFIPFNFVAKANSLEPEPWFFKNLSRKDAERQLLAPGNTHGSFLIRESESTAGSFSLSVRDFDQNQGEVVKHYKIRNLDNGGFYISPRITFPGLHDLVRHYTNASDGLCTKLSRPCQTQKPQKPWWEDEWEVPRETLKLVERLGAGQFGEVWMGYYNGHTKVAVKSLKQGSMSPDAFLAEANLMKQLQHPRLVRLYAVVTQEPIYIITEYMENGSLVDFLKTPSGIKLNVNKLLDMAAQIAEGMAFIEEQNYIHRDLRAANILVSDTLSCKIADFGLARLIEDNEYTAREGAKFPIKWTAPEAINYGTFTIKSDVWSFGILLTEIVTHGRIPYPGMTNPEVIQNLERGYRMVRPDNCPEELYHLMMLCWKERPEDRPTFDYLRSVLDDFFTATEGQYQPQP
Sequence of Protein kinase C beta type (P05771 whole entry, the tested form may be a part): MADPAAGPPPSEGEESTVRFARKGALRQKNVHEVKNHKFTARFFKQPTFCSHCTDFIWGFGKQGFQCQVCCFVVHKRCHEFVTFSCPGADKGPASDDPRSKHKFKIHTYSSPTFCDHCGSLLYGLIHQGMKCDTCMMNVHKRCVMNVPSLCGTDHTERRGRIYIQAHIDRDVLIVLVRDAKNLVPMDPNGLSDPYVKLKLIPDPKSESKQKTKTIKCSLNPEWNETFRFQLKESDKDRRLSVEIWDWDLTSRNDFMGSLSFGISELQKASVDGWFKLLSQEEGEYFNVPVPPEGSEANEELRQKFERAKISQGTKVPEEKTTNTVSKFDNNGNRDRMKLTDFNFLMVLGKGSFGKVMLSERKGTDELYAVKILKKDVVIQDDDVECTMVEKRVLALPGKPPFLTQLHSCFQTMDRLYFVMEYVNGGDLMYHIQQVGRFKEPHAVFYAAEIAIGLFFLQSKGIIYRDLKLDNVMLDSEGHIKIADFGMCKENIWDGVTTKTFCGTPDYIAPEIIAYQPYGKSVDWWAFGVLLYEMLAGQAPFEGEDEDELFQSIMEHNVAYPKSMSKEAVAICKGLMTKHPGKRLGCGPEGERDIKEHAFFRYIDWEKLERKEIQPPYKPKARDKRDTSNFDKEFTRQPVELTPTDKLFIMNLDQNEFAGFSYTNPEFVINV
Sequence of [Pyruvate dehydrogenase (acetyl-transferring)] kinase isozyme 4, mitochondrial (Q16654 whole entry): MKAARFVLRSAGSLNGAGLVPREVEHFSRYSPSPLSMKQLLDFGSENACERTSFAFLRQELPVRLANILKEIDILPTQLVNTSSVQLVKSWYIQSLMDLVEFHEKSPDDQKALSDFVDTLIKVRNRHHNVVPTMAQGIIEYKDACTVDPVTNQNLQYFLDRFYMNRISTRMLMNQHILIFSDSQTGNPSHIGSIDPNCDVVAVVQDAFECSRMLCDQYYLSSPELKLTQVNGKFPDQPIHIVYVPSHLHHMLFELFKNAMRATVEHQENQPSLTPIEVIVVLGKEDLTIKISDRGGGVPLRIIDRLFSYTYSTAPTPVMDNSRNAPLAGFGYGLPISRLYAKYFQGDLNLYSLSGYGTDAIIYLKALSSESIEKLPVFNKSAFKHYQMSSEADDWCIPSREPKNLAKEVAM

- fraction unbound at 3 µM [3]: 0.07
- Cmax [7]: 5600 nM
- Cmax [10]: 50 nM
- fraction unbound at 3 µM [11]: 0.02
- Cmax [13]: 1400 nM
- IC50 [19]: > 13 µM
- IC50 [20]: > 28 µM
- IC50 [21]: > 10 µM
- IC50 [24]: > 30 µM
- IC50 [26]: > 13 µM
SMILES: COc1ccc(COc2ccc(Cc3cnc(N)nc3N)cc2OC)cc1 [GW632580X]
- bone resorption (%) at 10 µM [1]: 1.2%
- Activity [2]: 0 /cm2
- Activity [4]: inactive
- inhibition in vivo at 40 mg/kg [5]: 42%
- Activity [6]: 2984 /cm2
- Activity [8]: 3369 /cm2
- inhibition in vivo at 40 mg/kg [9]: 58%
- inhibition in vivo at 80 mg/kg [12]: 45%
- growth inhibition (GI) [14]: Active
- IC50 [15]: > 30 µM
- Activity [16]: inactive
- IC50 [17]: > 30 µM
- inhibition [18]: Active
- bone resorption (%) at 3 µM [22]: 1.5%
- inhibition in vivo at 40 mg/kg [23]: 63%
- inhibition (INH) [25]: 30%
- Activity [27]: inactive
- Activity [28]: 479 /cm2
